# Compound activity deposited in PubChem by Broad Institute.
# SR-BI DiI-HDL act: activators of SR-BI mediated DiI-HDL uptake, primary screen, ldlA[mSR-BI] CHO cells, DiI fluorescence; activation, % at 12.5 µM; 3 h; 100 = double the neutral-control signal; 320,000 tested, 0.096% active;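 active means mean replicate activation of at least 60% and every replicate at or above 60%; inconclusive means mean or all-replicate condition met, but not both; inactive means mean below 60% and not all replicates reaching 60%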;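 further: 0% = median plate neutral-control signal and 100% = twice that signal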
#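 Test system: SR-BI-overexpressing, LDLR-lacking CHO cells; Also added: labelled HDL, 10 µg/mL; Measured by: bottom-read cell fluorescence after medium removal, ex 550/em 595 nm; Timing: 3 h uptake period with compound, 37 °C; Buffer or medium: F12, 0.5% BSA, 25 mM HEPES; Doses: single compound concentration, delivered by pin transfer.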
# MITF TRPM1 HTS: activators of MITF-driven TRPM1 promoter reporter, primary screen, cell-based, SK-MEL-5, luciferase, single point. SK-MEL-5 TRPM1-promoter luciferase, 24 h; % of positive control, neutral wells = 0. activation, % at 12.5 µM. 300,000 tested, 0.75% active. AID 588334, 2011;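 active means mean activation of at least 80% with every replicate also reaching 80%; inconclusive means mean reaches 80% but some replicate falls short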;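 further: 0% = neutral control wells and 100% = parthenolide positive control wells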
# Wnt bcat act: Wnt/beta-catenin pathway activators, primary screen, cell-based, plate reader, single point. 300,000 tested, 1.2% active. Wnt/beta-catenin reporter cell assay, activator. activation, % at 9.35 µM. AID 743398, 2014; in the data active means activation above about 30%, passing the limit was not always enough; inconclusive means no clear call, values can overlap the other calls;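 further: 0% = neutral control wells and 100% = positive control wells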
# SR-BI DiI inh: inhibitors of SR-BI mediated HDL lipid uptake, primary screen, ldlA[mSR-BI] cells, fluorescence, single point. Scavenger receptor class B member 1 (Mus musculus), Q61009. ldlA[mSR-BI] CHO cells, DiI-HDL uptake fluorescence, 3 h. inhibition, % at 12.5 µM. 320,000 tested, 0.96% active;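 active means mean replicate inhibition of at least 70% and a set share of replicates each scoring 70 or more; inconclusive means meets just one of the two criteria; inactive means fails both criteria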;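 further: 0% = median of neutral control wells and 100% = median of positive control wells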
# Target sequence (Q61009 whole entry, looked up): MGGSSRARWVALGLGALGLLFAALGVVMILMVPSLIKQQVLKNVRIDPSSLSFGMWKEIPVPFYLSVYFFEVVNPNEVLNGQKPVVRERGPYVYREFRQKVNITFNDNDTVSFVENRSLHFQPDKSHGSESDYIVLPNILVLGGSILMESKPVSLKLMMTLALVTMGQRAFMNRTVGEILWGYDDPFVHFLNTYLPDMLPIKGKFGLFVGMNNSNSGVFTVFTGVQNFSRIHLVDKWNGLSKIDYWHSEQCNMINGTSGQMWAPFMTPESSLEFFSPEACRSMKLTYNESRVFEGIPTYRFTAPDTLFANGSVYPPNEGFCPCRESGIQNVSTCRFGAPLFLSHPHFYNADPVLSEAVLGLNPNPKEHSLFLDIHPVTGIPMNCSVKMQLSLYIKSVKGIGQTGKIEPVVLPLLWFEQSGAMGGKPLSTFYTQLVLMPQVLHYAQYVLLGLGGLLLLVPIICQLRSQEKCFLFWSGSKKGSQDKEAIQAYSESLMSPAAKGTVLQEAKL
# HSF-1 act: HSF-1 activators, primary screen, NIH3T3-HGL cells, MG132 stress, luminescence, single point. NIH3T3-HGL HSF-1 luciferase reporter, 8 h; 100% = twice DMSO control signal. activation, % at 9 µM. 300,000 tested, 1.7% active;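 active means mean replicate activation of at least 50% with a set share of replicates each reaching 50%; inconclusive means only one of those two conditions met; inactive means mean below 50% and too few replicates reaching it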;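 further: 0% = median of the neutral control wells and 100% = twice that signal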
# * = called active by the depositor; ? = inconclusive; . = no result shown. The list is not random: actives were taken first. Their share in the collection is about 3.6%.
SMILES,SR-BI DiI-HDL act,MITF TRPM1 HTS,Wnt bcat act,SR-BI DiI inh,HSF-1 act
COC(=O)c1c(C)[nH]c(C(=O)COC(=O)CCc2ccc(OC)c(OC)c2)c1C,.,.,-6.3,.,.
Cc1cn([C@H]2C[C@H](O)[C@@H](/C=C/C(=O)NCCc3cccs3)O2)c(=O)[nH]c1=O,.,.,-1.3,.,.
CCCCNC(=O)C[C@H]1C[C@@]2(C(=O)OC)C(=C[C@H](C(C)(C)C)O[C@@H]2C)N(Cc2ccc3c(c2)OCO3)C1=O,.,.,-1.5,.,.
O=C(c1ccccc1-c1nc2ccccc2[nH]1)N1CCOCC1,-8.2,-1.8,.,8.2,9.1
Cc1cc(N(C)C)ccc1N=Nc1ccc2ncccc2c1,-15.7,27.7,42.4*,15.7,43.1
CC(C)c1cccc(C(C)C)c1NC(=O)OC1CCCCC1,.,.,-1.2,.,.
CC(C)(C)c1ccc(C(=O)NC(=S)N2CCOCC2)cc1,.,103.9*,34.3*,6.5,25.9
O=C(Nc1ccc2c(c1)CCC2)c1cc2ccccc2o1,-10.4,50.4,23.7,10.4,62.8*
CC(=O)c1cccc(NC(=O)c2ccc(-c3ccccc3[N+](=O)[O-])o2)c1,-17.9,25.9,108.6*,17.9,34.2
Cc1ccc(-c2nnc(-c3ccc4ccccc4c3)o2)cc1,2.3,47.8,12.9,-2.3,.
O=C(Nc1ccc(F)c(Cl)c1)Nc1nnc([C@H]2C[C@H](O)[C@@H](CO)O2)s1,.,.,1.9,.,.
CCCCSc1nnc2c(n1)[nH]c1ccccc12,-6.4,64.8,62.3*,6.4,?
Fc1ccc(CSc2ccc(-c3cccs3)nn2)cc1,8.6,32.1,15.8,-8.6,38.8
CC(C)CCNC(=O)CSc1nc2ccccc2c(=O)[nH]1,13.2,-0.6,.,-13.2,55.5*
CCOC(=O)N/N=C/c1cn(CCCOc2ccc(C)cc2)c2ccccc12,-71.5,51.2,11.1,71.5*,3.6
COc1ccc(-c2cc(C(F)(F)F)nc(S(=O)(=O)CCCC(=O)Nc3cc(C)on3)n2)cc1OC,8.1,-40.6,-15.1,-8.1,223.3*
Cc1ccnc2ccc(-c3nc4ccccc4o3)cc12,-38.5,8.0,67.2*,38.5,.
COc1ccc(C(=O)Nc2cc(OC)c(NC(=O)c3ccco3)cc2OC)cc1,-68.5,-7.5,-0.8,68.5,5.8
COc1ccc(C(N)c2csc(Nc3ccc(C(=O)NCCCO)cn3)n2)cc1 (stereo not given),.,.,-1.3,.,.
CCS(=O)(=O)c1ncc(Cl)c(C(=O)Nc2ccc(S(=O)(=O)N(C)c3ccccc3)cc2)n1,-85.5,-97.4,-15.9,85.5*,-46.8
COc1ccc(-n2nc(C(=O)NCC(=O)N3CCN(c4ccc(F)cc4)CC3)c3ccccc3c2=O)c(OC)c1,-60.7,10.4,3.0,60.7,2.0
CCOc1cc2c(cc1OCC)C(c1ccc(F)cc1)NCC2 (stereo not given),-0.2,-2.3,-18.8,0.2,2.7
CCC(NC(=O)c1cncc(Br)c1)c1ccccc1 (stereo not given),23.6,-3.4,30.8*,-23.6,-4.3
Cc1cccc(-c2nc(C#N)c(NC3CCCCC3)o2)c1,-16.3,100.0*,.,16.3,33.5
O=S(=O)(Cc1noc(-c2ccccc2Cl)n1)c1ccccn1,-13.2,?,40.3*,13.2,61.2*
SMILES,SR-BI DiI-HDL act,MITF TRPM1 HTS,Wnt bcat act,SR-BI DiI inh,HSF-1 act
O=C(c1ccco1)N1CCN(c2ccc(N3CCCCC3)nn2)CC1,11.0,99.4*,31.4*,-11.0,29.7
COc1cc(/C=C/CNC[C@H]2O[C@@H](n3cc(C)c(=O)[nH]c3=O)C[C@@H]2O)ccc1O,.,.,-1.4,.,.
O=C(CCCCCNC(=O)N1CCn2c1nc1ccccc12)NCc1ccc(Cl)cc1,-23.7,2.4,3.2,23.7,50.9*
COc1ccc2nc(NC(=O)CCc3cc(OC)c(OC)c(OC)c3)sc2c1,-71.9,-0.3,0.1,71.9*,-15.8
O=C(C[n+]1cccc(C(=O)Nc2ccccc2)c1)c1ccc(Cl)cc1,.,.,2.1,.,.
Cc1cccc(N=C2CCCC2C(=O)Nc2cccc(C)c2C)c1C (stereo not given),3.2,-13.6,-3.8,-3.2,.
Cc1ccc(CN2CC=CCS2(=O)=O)cc1,.,.,-2.1,.,.
COC(=O)c1ccc(CSc2ncnc3c2oc2ccccc23)o1,-1.6,-6.0,.,1.6,113.0*
Cc1c(C)c2ccc(OCC(=O)N3CCN(C(=O)C4COc5ccccc5O4)CC3)cc2oc1=O (stereo not given),-88.0,-6.0,3.6,88.0*,-12.6
O=C(NN=Cc1ccccc1O)C(=O)Nc1ccc(F)cc1,.,.,-0.4,.,.
